The source of these data is ChEMBL document CHEMBL1152325, “Antioxidant and anticholinesterase activity evaluation of ent-kaurane diterpenoids from Sideritis arguta” (J Nat Prod, 2009).

Assay [1] is described as follows: Antioxidant activity against beta-carotene and linoleic acid assessed as inhibition of bleaching of beta-carotene. In kind it is functional. Summed up:
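β-Carotene–linoleic acid model system on extracts and isolated diterpenoids. Bleaching inhibition was measured at four concentrations in triplicate, reported as mean ± SD. IC50 in µg/mL.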

The subject of assay [2] is Radical scavenging activity. The assay is described as follows: Antioxidant activity assessed as DPPH radical scavenging activity. In kind it is functional. Summed up: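 DPPH free-radical scavenging by the Blois method on extracts and diterpenoids. Tested at four concentrations in triplicate analyses, given as mean ± SD. Results expressed as IC50 (µg/mL).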
Background: DPPH is a stable violet radical that fades when it is reduced.

Assay [3] in a line: Antioxidant activity assessed as superoxide radical scavenging activity by phenazin methosulphate-NADH-NBT assay. It is filed as functional. In a few lines: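 Superoxide-anion scavenging by the NADH-PMS-NBT method after Liu et al. Extracts and diterpenoids were tested at four concentrations in triplicate, as mean ± SD. IC50 reported in µg/mL.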
The target in the next assay is Acetylcholinesterase (Homo sapiens, UniProt P22303). The assay is described as follows: Inhibition of AChE by spectrophotometry.
A further assay addresses Cholinesterase (Homo sapiens, UniProt P06276). The assay is described as follows: Inhibition of BChE by spectrophotometry.

Chain of Cholinesterase (P06276 whole entry): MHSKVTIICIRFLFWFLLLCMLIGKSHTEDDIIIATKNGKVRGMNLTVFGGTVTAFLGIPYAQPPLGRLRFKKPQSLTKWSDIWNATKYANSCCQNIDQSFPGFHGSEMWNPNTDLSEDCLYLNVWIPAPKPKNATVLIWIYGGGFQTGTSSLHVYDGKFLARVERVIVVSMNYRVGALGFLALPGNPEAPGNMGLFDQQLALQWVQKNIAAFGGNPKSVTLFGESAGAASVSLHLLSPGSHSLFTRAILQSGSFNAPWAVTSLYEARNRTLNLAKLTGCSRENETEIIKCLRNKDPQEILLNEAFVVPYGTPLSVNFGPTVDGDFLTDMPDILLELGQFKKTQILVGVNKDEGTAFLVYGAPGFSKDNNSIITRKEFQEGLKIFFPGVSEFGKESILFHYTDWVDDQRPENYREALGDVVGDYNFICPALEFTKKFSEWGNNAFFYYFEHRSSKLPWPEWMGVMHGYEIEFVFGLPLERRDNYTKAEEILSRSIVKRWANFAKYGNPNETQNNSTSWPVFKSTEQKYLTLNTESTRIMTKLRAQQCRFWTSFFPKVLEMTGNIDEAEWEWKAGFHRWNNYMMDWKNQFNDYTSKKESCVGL
Chain of Acetylcholinesterase (P22303 whole entry): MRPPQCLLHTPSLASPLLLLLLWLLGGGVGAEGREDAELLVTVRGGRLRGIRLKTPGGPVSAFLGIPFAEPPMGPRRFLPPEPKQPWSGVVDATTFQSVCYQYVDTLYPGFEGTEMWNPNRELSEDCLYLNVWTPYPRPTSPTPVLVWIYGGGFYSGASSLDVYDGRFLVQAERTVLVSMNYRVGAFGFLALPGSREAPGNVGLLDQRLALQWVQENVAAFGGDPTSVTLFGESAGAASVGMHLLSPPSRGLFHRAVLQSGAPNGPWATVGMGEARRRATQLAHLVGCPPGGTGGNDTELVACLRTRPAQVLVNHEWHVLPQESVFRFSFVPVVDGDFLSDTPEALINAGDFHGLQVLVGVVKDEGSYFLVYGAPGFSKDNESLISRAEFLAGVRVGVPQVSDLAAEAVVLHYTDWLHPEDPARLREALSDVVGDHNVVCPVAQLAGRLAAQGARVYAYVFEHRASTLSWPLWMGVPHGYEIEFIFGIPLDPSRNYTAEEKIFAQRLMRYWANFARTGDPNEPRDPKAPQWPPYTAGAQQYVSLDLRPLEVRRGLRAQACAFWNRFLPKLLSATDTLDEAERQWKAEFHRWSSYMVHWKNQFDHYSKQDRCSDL

Broadly, the IC50 is the concentration that inhibits the measured activity by half. Turning to `C=C1C[C@]23C[C@H]1CC[C@H]2[C@]1(C)CCC[C@](C)(CO)[C@@H]1C[C@@H]3O`, the 50% inhibitory concentration (IC50) in assay [1] was 43.1 µg/mL; in assay [2], “Not Active”; in assay [3], “Not Active”; at Acetylcholinesterase (read-out: IC50), 22.8 µM; against Cholinesterase, 21.1 µM.
In the case of `Cc1c(C)c2c(c(C)c1O)CC[C@@](C)(CCC[C@H](C)CCC[C@H](C)CCCC(C)C)O2` [ALPHA-TOCOPHEROL], the IC50 is 2.1 µg/mL in assay [1] and 12.26 µg/mL in assay [2].
For the compound `COc1ccc(O)c(C(C)(C)C)c1.COc1ccc(O)cc1C(C)(C)C` [BUTYLATED HYDROXYANISOLE], the IC50 in assay [1] worked out at 1.5 µg/mL; in assay [2], 5.88 µg/mL; in assay [3] (read-out: IC50), 27.1 µM.
On to `Cc1cc(C(C)(C)C)c(O)c(C(C)(C)C)c1` [BUTYLATED HYDROXYTOLUENE], for which the results for the IC50 in assay [1] and in assay [2] were 1.3 µg/mL and 66.73 µg/mL, respectively.
On to `CC(=O)OC[C@@]1(C)CCC[C@]2(C)[C@H]1C[C@H](OC(C)=O)[C@@]13C[C@@H](CC[C@@H]21)[C@](C)(O)C3` [DIACETYLDISTANOL], for which the IC50 in assay [1] (read-out: IC50) is > 200 µM; in assay [2] (read-out: IC50), > 200 µM; in assay [3] (read-out: IC50) it was > 200 µM; against Acetylcholinesterase, “Not Active”; against Cholinesterase it was 176 µM.
On to `C=C1[C@@H]2CC[C@H]3[C@]4(C)CCC[C@](C)(CO)[C@@H]4C[C@H](O)[C@]3(C2)[C@@H]1O` [EUBOTRIOL], for which the IC50 was > 200 µM in assay [1] (read-out: IC50); > 200 µM in assay [2] (read-out: IC50); > 200 µM in assay [3] (read-out: IC50); “Not Active” against Acetylcholinesterase; 98.1 µM against Cholinesterase.
In the case of `C[C@]1(CO)CCC[C@]2(C)[C@H]1C[C@H](O)[C@@]13C[C@@H](CC[C@@H]21)[C@]1(C)O[C@@H]13` [SIDEROXOL], the IC50 in assay [1] (read-out: IC50) was > 200 µM; in assay [2] (read-out: IC50), > 200 µM; in assay [3] (read-out: IC50), > 200 µM; at Acetylcholinesterase (read-out: IC50), 14.5 µM; against Cholinesterase it was 25 µM.
Take EUBOL: the IC50 in assay [1] (read-out: IC50) was > 200 µM; in assay [2] (read-out: IC50), > 200 µM; in assay [3] (read-out: IC50) it was > 200 µM; against Acetylcholinesterase it was “Not Active”; against Cholinesterase, 23.2 µM.
Regarding “ent-7alpha-acetoxy-15alpha,18-dihydroxykaur-16-ene”, the IC50 (in assay [1] (read-out: IC50); in assay [2] (read-out: IC50); in assay [3] (read-out: IC50); at Acetylcholinesterase (read-out: IC50); at Cholinesterase) was > 200 µM in each case.
